Test results as given in ChEMBL document CHEMBL1149433, “PABA/NO as an anticancer lead: analogue synthesis, structure revision, solution chemistry, reactivity toward glutathione, and in vitro activity” (J Med Chem, 2006).
≈ marks a conversion by molar mass, not a printed value. Calls of active or inactive are those of the source. The calls are words filed in the database; no cut-off is given here.

How the values were obtained:
[1] = Solubility in phosphate buffer at 37 degC; format: physicochemical
Procedure, shortened: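 Maximum solubility was measured in 0.1 M phosphate buffer at pH 7.4 and 37 °C.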

OVCAR-3 [2] = assay: Cytotoxicity against human ovarian cancer OVACAR3 cell line; format: functional; details: for CC50: read-out: LC50 (the source's name)
Procedure, shortened: (§1)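 Cells grown 24 h at 37 °C in RPMI 1640 with 5% FBS and 2 mM L-glutamine before dosing. Compounds were diluted from DMSO stocks to 10^-8 to 10^-4 M (five log concentrations) and incubated 48 h. Cells were TCA-fixed and stained with sulforhodamine B, with OD read at 515 nm. GI50, TGI and LC50 come from percent growth versus log concentration curves.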

NIH3T3 = assay: Cytotoxicity against mouse embryonic fibroblast NIH3T3 cell line; format: functional, cell-based
HL-60 = assay: Inhibition of human myeloid leukemia HL60 cell viability; format: functional, cell-based
LOX IMVI [3] = assay: Cytotoxicity against human melanoma cancer LOXIMVI cell line; format: functional; procedure, shortened: as §1
CAKI-1 [4] = assay: Cytotoxicity against human renal cancer CAKI1 cell line; format: functional; details: for CC50: read-out: LC50 (the source's name); procedure, shortened: as §1
HCT-15 [5] = assay: Cytotoxicity against human colon cancer HCT15 cell line; format: functional; details: for CC50: read-out: LC50 (the source's name); procedure, shortened: as §1
LOX IMVI [6] = assay: Cytotoxicity against human melanoma cancer LOXIMVI cell line at 100 uM; format: functional, cell-based; procedure, shortened: as §1
CAKI-1 [7] = assay: Cytotoxicity against human renal cancer CAKI1 cell line at 100 uM; format: functional, cell-based; procedure, shortened: as §1
OVCAR-3 [8] = assay: Cytotoxicity against human ovarian cancer OVACAR3 cell line at 100 uM; format: functional, cell-based; procedure, shortened: as §1
HCT-15 [9] = assay: Cytotoxicity against human colon cancer HCT15 cell line at 100 uM; format: functional, cell-based; procedure, shortened: as §1

| Compound | solubility [1] [µM] | GI50 (OVCAR-3 [2]) [µM] | TGI (OVCAR-3 [2]) [µM] | CC50 (OVCAR-3 [2]) [µM] | IC50 (NIH3T3) [µM] | IC50 (HL-60) [µM] | LC50 (concentration giving 50% net cell kill) (LOX IMVI [3]) [µM] | GI50 (CAKI-1 [4]) [µM] | TGI (CAKI-1 [4]) [µM] | CC50 (CAKI-1 [4]) [µM] | GI50 (HCT-15 [5]) [µM] | TGI (HCT-15 [5]) [µM] | CC50 (HCT-15 [5]) [µM] | Activity (LOX IMVI [6]) | Activity (CAKI-1 [7]) | Activity (OVCAR-3 [8]) | Activity (HCT-15 [9]) | GI50 (LOX IMVI [3]) [µM] | TGI (LOX IMVI [3]) [µM] |
| --- | --- | --- | --- | --- | --- | --- | --- | --- | --- | --- | --- | --- | --- | --- | --- | --- | --- | --- | --- |
| CN(C)/[N+]([O-])=N/Oc1cc(Nc2ccc(C(=O)O)cc2)c([N+](=O)[O-])cc1[N+](=O)[O-] | > 3000 | 5.5 | 9 | 100 | 73 | 9.1 | – | – | – | – | – | – | – | – | – | – | – | – | – |
| CN(C)/[N+]([O-])=N/Oc1cc(Nc2cccc(C(=O)O)c2)c([N+](=O)[O-])cc1[N+](=O)[O-] | > 2000 | 3.9 | 30 | 58 | 80 | – | 60 | 2.2 | 51 | > 100 | 20 | 36 | 68 | – | – | – | – | – | – |
| CN(c1cccc(C(=O)O)c1)c1cc(O/N=[N+](\[O-])N(C)C)c([N+](=O)[O-])cc1[N+](=O)[O-] | 3000 (≈ 1260 µg/mL) | – | – | – | 83 | 11.6 | – | – | – | – | – | – | – | inactive | inactive | inactive | inactive | – | – |
| CNc1ccc(C(=O)Oc2cc(O/N=[N+](\[O-])N(C)C)c([N+](=O)[O-])cc2[N+](=O)[O-])cc1 | < 2 | 2.6 | 6.9 | 2.6 | 5.6 | 6.3 | – | 1.8 | 4 | 8.9 | 2 | 5.3 | 19 | – | – | – | – | 1.9 | 4.4 |
